Measurements: ChEMBL document CHEMBL1130328, “Synthesis and pharmacological activity of deltorphin and dermorphin-related glycopeptides” (J Med Chem, 1997)

Legend:
Mu-type opioid receptor = Mu-type opioid receptor (Rattus norvegicus, UniProt P33535); assay: Opioid receptor mu 1 binding affinity by displacement of radioligand [3H][DAla,MePhe,Gly-ol]enkephalin (DAGO) from rat brain membrane synaptosomes; type: subcellular
Method in brief: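 Rat brain (male Sprague–Dawley) P2 synaptosomes, preincubated to remove endogenous opioids and washed. Incubated 120 min at 22 °C, 1.6 mg protein, in duplicate, with 0.62 nM [3H]DPDPE (δ) or 0.68 nM [3H]DAGO (μ). Nonspecific binding with 1–2 μM unlabelled ligand. Filtration, scintillation counting. Five to seven concentrations. Ki from IC50 by Cheng–Prusoff, mean ± SE, n = 3–9.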

Cavia porcellus = organism: Cavia porcellus; assay: Bioactivity in vitro in guinea pig ileum (GPI) isolated organ preparation; type: functional
Method in brief: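 Guinea pig ileum segment (2–3 cm) in 20 mL bath with 70 μM hexamethonium and 0.125 μM mepyramine, 95% O2/5% CO2, 36 °C. Transmural stimulation 0.5 ms pulses at 0.1 Hz, 1.5× maximal-twitch voltage. 1 g load, 45 min equilibration, isotonic recording. Dose–response curves run against a reference agonist. Means of six experiments.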

[1] = biological target: Delta-type opioid receptor (Rattus norvegicus, UniProt P33533); assay: Opioid receptor delta 1 binding affinity by displacement of radioligand [3H][D-Pen]-enkephalin (DPDPE) from rat brain membrane synaptosomes; type: subcellular
Oryctolagus cuniculus = organism: Oryctolagus cuniculus; assay: Bioactivity in vitro in rabbit jejunum (RJ) isolated organ preparation; type: functional
Method in brief: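 Rabbit jejunum on isotonic transducer under 1 g load, equilibrated 45 min while recording spontaneous activity without washing. Dose–response curves run against a reference agonist. At least four jejunum preparations, each from a different rabbit. Means of six experiments.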

Sequence of Mu-type opioid receptor (P33535 whole entry): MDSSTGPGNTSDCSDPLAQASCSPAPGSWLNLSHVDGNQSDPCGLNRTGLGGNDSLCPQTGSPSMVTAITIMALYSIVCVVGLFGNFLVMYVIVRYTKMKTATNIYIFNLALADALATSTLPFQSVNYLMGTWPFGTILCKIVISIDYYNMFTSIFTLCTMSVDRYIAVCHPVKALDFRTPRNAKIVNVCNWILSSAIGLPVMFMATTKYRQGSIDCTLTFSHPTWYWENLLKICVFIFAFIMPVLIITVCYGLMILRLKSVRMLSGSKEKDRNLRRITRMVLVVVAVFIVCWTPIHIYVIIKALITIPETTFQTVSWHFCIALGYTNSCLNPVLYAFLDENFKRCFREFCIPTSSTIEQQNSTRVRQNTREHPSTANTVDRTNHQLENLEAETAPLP
Sequence of Delta-type opioid receptor (P33533 whole entry): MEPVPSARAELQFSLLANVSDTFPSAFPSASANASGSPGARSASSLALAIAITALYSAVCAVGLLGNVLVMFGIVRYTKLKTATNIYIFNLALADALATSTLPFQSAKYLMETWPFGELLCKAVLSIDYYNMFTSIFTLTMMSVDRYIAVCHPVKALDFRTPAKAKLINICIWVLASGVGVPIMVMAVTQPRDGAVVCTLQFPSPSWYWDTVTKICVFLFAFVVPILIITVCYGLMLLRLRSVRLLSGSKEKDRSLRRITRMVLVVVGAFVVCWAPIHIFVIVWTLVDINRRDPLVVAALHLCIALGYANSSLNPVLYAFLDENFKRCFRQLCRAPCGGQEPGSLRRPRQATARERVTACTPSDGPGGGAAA

| SMILES | Ki (Mu-type opioid receptor) [nM] | IC50 (Cavia porcellus) [nM] | Ki [1] [nM] | IC50 (Oryctolagus cuniculus) [nM] |
| --- | --- | --- | --- | --- |
| C[C@H](O[C@H]1O[C@@H](CO)[C@H](O)[C@@H](O)[C@@H]1O)[C@H](NC(=O)[C@@H]1CCCN1C(=O)[C@H](Cc1ccc(O)cc1)NC(=O)CNC(=O)[C@H](Cc1ccccc1)NC(=O)[C@@H](C)NC(=O)[C@@H](N)Cc1ccc(O)cc1)C(=O)NCC(N)=O | 0.29 | 3.1 | 67 | – |
| CC(=O)OC[C@@H]1O[C@H](O[C@@H](C)[C@H](NC(=O)[C@@H](NC(=O)[C@@H](NC(=O)[C@H](CC(=O)O)NC(=O)[C@H](Cc2ccccc2)NC(=O)[C@@H](C)NC(=O)[C@@H](N)Cc2ccc(O)cc2)C(C)C)C(C)C)C(=O)NCC(N)=O)[C@@H](OC(C)=O)[C@H](OC(C)=O)[C@H]1OC(C)=O | 635 | – | 1.3 | 890 |
| CC(=O)OC[C@@H]1O[C@H](O[C@H](C)[C@H](NC(=O)[C@@H]2CCCN2C(=O)[C@H](Cc2ccc(O)cc2)NC(=O)CNC(=O)[C@H](Cc2ccccc2)NC(=O)[C@@H](C)NC(=O)[C@@H](N)Cc2ccc(O)cc2)C(=O)NCC(N)=O)[C@@H](OC(C)=O)[C@H](OC(C)=O)[C@H]1OC(C)=O | 0.46 | 22.1 | 86.8 | – |
| CC(C)[C@H](NC(=O)[C@H](CC(=O)O)NC(=O)[C@H](Cc1ccccc1)NC(=O)[C@@H](C)NC(=O)[C@@H](N)Cc1ccc(O)cc1)C(=O)N[C@H](C(=O)N[C@H](C(=O)NCC(N)=O)[C@@H](C)O[C@H]1O[C@H](CO)[C@@H](O)[C@H](O)[C@H]1O)C(C)C | 579 | – | 1.55 | 995 |
| C[C@@H](NC(=O)[C@@H](N)Cc1ccc(O)cc1)C(=O)N[C@@H](Cc1ccccc1)C(=O)N[C@H](C(=O)N[C@@H](Cc1ccc(O)cc1)C(=O)N1CCC[C@H]1C(=O)N[C@@H](CO)C(N)=O)[C@@H](C)O[C@H]1O[C@H](CO)[C@@H](O)[C@H](O)[C@H]1O | 1700 | 3400 | 1760 | – |
| CC(=O)OC[C@H]1O[C@H](O[C@H](C)[C@H](NC(=O)[C@H](Cc2ccccc2)NC(=O)[C@@H](C)NC(=O)[C@@H](N)Cc2ccc(O)cc2)C(=O)N[C@H](C(=O)N[C@H](C(=O)NCC(N)=O)C(C)C)C(C)C)[C@H](OC(C)=O)[C@@H](OC(C)=O)[C@@H]1OC(C)=O | 1520 | – | 2110 | > 4000 |
| CC(C)[C@H](NC(=O)[C@@H](NC(=O)[C@@H](NC(=O)[C@H](Cc1ccccc1)NC(=O)[C@@H](C)NC(=O)[C@@H](N)Cc1ccc(O)cc1)[C@@H](C)O[C@H]1O[C@H](CO)[C@@H](O)[C@@H](O)[C@H]1O)C(C)C)C(=O)NCC(N)=O | 1990 | – | 9500 | > 4000 |
| CC(=O)OC[C@H]1O[C@H](O[C@H](C)[C@H](NC(=O)[C@H](Cc2ccccc2)NC(=O)[C@@H](C)NC(=O)[C@@H](N)Cc2ccc(O)cc2)C(=O)N[C@@H](Cc2ccc(O)cc2)C(=O)N2CCC[C@H]2C(=O)N[C@@H](CO)C(N)=O)[C@H](OC(C)=O)[C@H](OC(C)=O)[C@H]1OC(C)=O | 4400 | > 4000 | 22600 | – |
| CC(C)[C@H](NC(=O)[C@H](CC(=O)O)NC(=O)[C@H](Cc1ccccc1)NC(=O)[C@@H](C)NC(=O)[C@@H](N)Cc1ccc(O)cc1)C(=O)N[C@H](C(=O)NCC(N)=O)C(C)C [DELTORPHIN C] | – | – | – | 510 |
| C[C@@H](NC(=O)[C@@H](N)Cc1ccc(O)cc1)C(=O)N[C@@H](Cc1ccccc1)C(=O)NCC(=O)N[C@@H](Cc1ccc(O)cc1)C(=O)N1CCC[C@H]1C(=O)N[C@@H](CO)C(N)=O [DERMORPHIN] | 0.28 | 2.1 | – | – |
